# Results published in ChEMBL document CHEMBL5331127, “Discovery of ARD-2051 as a Potent and Orally Efficacious Proteolysis Targeting Chimera (PROTAC) Degrader of Androgen Receptor for the Treatment of Advanced Prostate Cancer” (J Med Chem, 2023).
# Key:
# Androgen receptor = molecular target: T1, Androgen receptor (Homo sapiens, UniProt P10275); assay: Displacement of Fluormone AL Green from androgen receptor LBD (unknown origin) incubated for 4 hrs by fluorescence polarization assay
# T1 sequence (P10275 whole entry): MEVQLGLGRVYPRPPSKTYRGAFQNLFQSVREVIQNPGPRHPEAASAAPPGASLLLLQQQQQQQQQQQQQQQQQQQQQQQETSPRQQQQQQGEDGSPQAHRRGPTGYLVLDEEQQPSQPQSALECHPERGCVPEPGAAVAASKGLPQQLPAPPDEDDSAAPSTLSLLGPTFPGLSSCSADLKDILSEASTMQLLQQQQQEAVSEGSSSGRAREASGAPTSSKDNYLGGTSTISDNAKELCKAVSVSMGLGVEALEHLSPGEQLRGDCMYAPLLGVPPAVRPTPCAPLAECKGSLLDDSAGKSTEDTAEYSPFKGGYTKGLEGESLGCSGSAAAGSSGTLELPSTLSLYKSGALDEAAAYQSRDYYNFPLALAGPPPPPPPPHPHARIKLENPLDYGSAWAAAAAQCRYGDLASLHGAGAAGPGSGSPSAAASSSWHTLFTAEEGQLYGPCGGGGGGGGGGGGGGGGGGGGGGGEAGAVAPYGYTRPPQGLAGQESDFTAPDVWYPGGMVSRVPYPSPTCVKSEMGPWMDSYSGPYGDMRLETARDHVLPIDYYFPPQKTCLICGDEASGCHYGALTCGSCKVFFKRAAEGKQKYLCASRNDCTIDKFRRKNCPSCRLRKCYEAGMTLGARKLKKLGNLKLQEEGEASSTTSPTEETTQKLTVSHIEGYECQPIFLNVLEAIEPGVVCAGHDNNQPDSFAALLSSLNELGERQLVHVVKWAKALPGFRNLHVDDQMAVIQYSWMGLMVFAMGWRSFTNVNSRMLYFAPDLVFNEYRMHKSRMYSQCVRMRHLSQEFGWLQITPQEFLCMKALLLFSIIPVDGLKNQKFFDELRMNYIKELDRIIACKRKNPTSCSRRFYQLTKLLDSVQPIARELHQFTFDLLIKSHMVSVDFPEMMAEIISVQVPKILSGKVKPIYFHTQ
# [1] = Drug concentration in ICR mouse plasma at 10 mg/kg, po measured after 3 hrs; format: ADME, organism-based
# Outline: (§1)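 Mice given a single 10 mg/kg dose by oral gavage, 3 mice per time point. Plasma drug levels measured at 1, 3, 6 and 24 h; mean ± SD reported.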
# [2] = Drug concentration in ICR mouse plasma at 10 mg/kg, po measured after 24 hrs; format: ADME, organism-based; outline: as §1
# VCaP = assay: Growth inhibition in human VCaP cells incubated for 4 days by WST-8 assay relative to control; format: functional; details: time 4 day
# Outline: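 VCaP prostate cancer cells (ATCC) were maintained in DMEM with Glutamax plus 10% fetal bovine serum at 37 °C, humidified 5% CO2. They were exposed to compound for 4 days, and viability was then read by WST-8 colorimetric assay following the kit instructions.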
# [3] = Drug concentration in ICR mouse plasma at 10 mg/kg, po measured after 1 hr; format: ADME, organism-based; outline: as §1
# LNCaP = assay: Growth inhibition in human LNCaP cells incubated for 4 days by WST-8 assay relative to control; format: functional; details: time 4 day
# Outline: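 LNCaP cells grown in RPMI 1640 with 10% FBS, treated for 4 days. Viability read by WST-8 assay.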
# [4] = Drug concentration in ICR mouse plasma at 10 mg/kg, po measured after 6 hrs; format: ADME, organism-based; outline: as §1
# [5] = molecular target: T2, Androgen receptor (Homo sapiens) (UniProt P10275); assay: Displacement of Fluormone AL Green from androgen receptor LBD (unknown origin) at 1 uM incubated for 4 hrs by fluorescence polarization assay relative to control
# T2 sequence (whole entry): T1 sequence (P10275 whole entry)
structure (smiles),measurement,setting,value
CN1CCN(C(=O)c2ccc(N3CCC4(CC3)CCN(c3ccc(C#N)c(Cl)c3)C4)cc2)CC1,IC50,Androgen receptor,78 nM
N#Cc1ccc(N2CCC3(CCN(C(=O)c4ccccc4)CC3)C2)cc1Cl,IC50,Androgen receptor,1700 nM
CN1CCN(c2ccc(C(=O)N3CCC4(CC3)CCN(c3ccc(C#N)c(Cl)c3)C4)cc2)CC1,IC50,Androgen receptor,800 nM
N#Cc1ccc(O[C@H]2CC[C@H](NC(=O)c3ccc(N4CCC(CN5CCN(c6cc7c(cc6F)C(=O)N(C6CCC(=O)NC6=O)C7=O)CC5)CC4)nn3)CC2)cc1Cl (stereo partly specified) [BAVDEGALUTAMIDE],concentration at 3 h,[1],124 ng/mL
same,concentration at 24 h,[2],70 ng/mL
same,Imax,VCaP,88%
same,concentration at 1 h,[3],55 ng/mL
same,Imax,LNCaP,90%
same,concentration at 6 h,[4],110 ng/mL
N#Cc1ccc(N2CCC3(CCN(c4ccccc4)CC3)C2)cc1Cl,IC50,Androgen receptor,> 1000 nM
same,inhibition,[5],30%
